# Compound activity: PubChem, several laboratories
# UPR XBP1 act – activators of adaptive arm of unfolded protein response (XBP1); CHO-XBP1 luciferase reporter, IRE1-XBP1 UPR activation, luminescence; percent of tunicamycin response, DMSO as zero; activation, % at 20 µM; 330,000 tested, 0.33% active;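 active means versus positive control, 20 µM dose yields 30% or more activation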;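 further: 100% = tunicamycin at 10 µg/mL and 0% = DMSO only wells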
#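 Assay system: CHO-XBP1 luciferase reporter cells; Schedule: 6 h treatment, 37 °C; Detection: glow luminescence from Steady-Glo reagent; Benchmarks: high control tunicamycin 10 µg/mL final, low control DMSO vehicle only.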
# UPR CHOP act – activators of apoptotic arm of unfolded protein response (CHOP) | CHO-CHOP luciferase reporter, UPR activation, luminescence; percent of tunicamycin response over DMSO baseline | activation, % at 10 µM | 330,000 tested, 0.34% active | AID 449763;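 active means at 10 µM dose, activation of 40% or more, normalized to positive control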;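 further: 100% = tunicamycin at 10 µg/mL and 0% = DMSO alone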
#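 System: CHO-CHOP luciferase reporter cell line; amount: 500 cells/well; buffer or medium: F12 medium containing 10% fetal bovine serum; incubation: 6 h compound exposure at 37 °C after overnight seeding; measured by: luciferase luminescence after 10 min with Steady-Glo reagent; evaluation: % reporter activation, DMSO baseline versus tunicamycin full activation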
# 697 NFkB inh – lowers PMA/ionomycin-induced NF-kB signal in 697 B cells; AID 435022; 330,000 tested, 0.33% active; 697 B-cell NF-kB luciferase reporter, 16 h; inhibition, % at 4 µM; in the data active means inhibition above about 35%
# Jurkat NFkB inh – inhibitors of the PMA/ionomycin-induced NF-kB reporter in Jurkat cells; PMA/ionomycin-induced NF-kB luciferase reporter, luminescence; inhibition, % at 4 µM; 330,000 tested, 0.53% active; in the data active means inhibition above about 50%
# CHOP inh – CHOP inhibition in unfolded protein response | CHO-K1 CHOP-promoter luciferase, tunicamycin-induced, 15-18 h | inhibition, % at 10 µM | 220,000 tested, 3.8% active | AID 2732;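 active means compounds that reduced the stress-induced luciferase reporter signal by more than about 70% of percent inhibition, limit read from the data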;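 further: 0% = tunicamycin plus vehicle and 100% = wells without tunicamycin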
# Jurkat NFkB conf – lowers PMA/ionomycin-induced NF-kB signal in Jurkat cells; inhibition, % at 4 µM; shares compounds with Jurkat NFkB inh; 2,700 tested, 27% active; Jurkat NF-kB luciferase, 16 h;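 active means inhibition reaching about 45% at 4 µM in either replicate, limit read from the data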;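 further: plate controls were PMA/ionomycin stimulated DMSO wells for no effect and unstimulated DMSO wells for full effect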
# 697 NFkB conf – inhibitors of the PMA/ionomycin-induced NF-kB reporter in 697 B cells, retest. shares compounds with 697 NFkB inh. 697 B-cell NF-kB luciferase, 16 h. inhibition, % at 4 µM. 2,000 tested, 35% active. AID 449746; in the data active means inhibition mostly above about 28%, no sharp cut-off; inactive means mostly below about 22%
# UPR CHOP confirm – confirmation of apoptotic unfolded protein response (CHOP) activators | AID 463112 | CHO-CHOP cells, CHOP-luciferase reporter luminescence; percent of tunicamycin response, DMSO as zero | shares compounds with UPR CHOP act | 1,000 tested, 64% active | activation, % at 10 µM; in the data active means activation above about 33%;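 further: 0% = DMSO wells and 100% = tunicamycin 10 µg/mL wells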
# UPR XBP1 confirm – confirmation of adaptive unfolded protein response (XBP1) activators; 1,000 tested, 63% active; shares compounds with UPR XBP1 act; CHO-XBP1 IRE1-XBP1 luciferase reporter, luminescence; activation, % at 20 µM;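 active means reporter signal at least 30% of the positive control's activation in two or more of four replicate wells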;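 further: plate controls were DMSO negative control for no effect and tunicamycin 10 µg/mL positive control for full effect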
# * marks the source's active call; other numbers are inactive results; i = inactive; . = no result given. The entries come from a sample that favours hits as a whole.
SMILES,UPR XBP1 act,UPR CHOP act,697 NFkB inh,Jurkat NFkB inh,CHOP inh,Jurkat NFkB conf,UPR CHOP confirm,others
O=C(Nc1cc2c(cc1C(=O)O)OCCCO2)c1ccc(F)cc1F,3.5,-0.4,0.6,11.7,.,.,.,
Cc1ccc(S(=O)(=O)Nc2c(C)nc3nc(C)[nH]n3c2=O)c(C)c1,0.2,0.0,13.0,11.9,.,.,.,
COc1ccc(C(=O)Nc2ccccc2C(=O)N/N=C/c2ccccn2)cc1OC,9.0,101.2*,-66.6,55.6*,51.5,-21.0,100.0*,
COc1cccc2sc(Nc3nc(-c4ccccn4)cs3)nc12,9.4,624.2*,-132.2,97.6*,.,31.8,424.6*,
CC(C)c1ccc(C2C3=C(COC3=O)Nc3cc4c(cc32)OCO4)cc1 (configuration not stated),42.6*,3.7,11.5,69.9*,-24.8,2.0,.,UPR XBP1 confirm=93.4*
COC(=O)CCCC(=O)Nc1ccc(Br)cc1,2.2,0.1,3.5,-0.3,-7.8,.,.,
CCCCCCCCCn1c2c(c(=N)c3c1CCC3)CCC2,23.4,57.3*,93.5*,90.9*,.,73.5*,42.6*,697 NFkB conf=-22.3
Cc1nnc(SCC(=O)Nc2cc(C(N)=O)cc(C(N)=O)c2)n1-c1ccccc1,-0.4,-0.7,4.4,-15.5,.,.,.,
C=CCNC(=S)N/N=C(\C)c1ccccn1,1.4,211.4*,24.3,78.3*,39.6,51.2*,203.3*,
Cc1cccc(N=Nc2ccc(O)c3ncccc23)c1,7.5,85.6*,-78.6,89.6*,104.7*,39.7,69.4*,
Cc1ccc(NC(=O)CSc2nc3ccccc3c3nc4ccccc4n23)cc1,92.5*,38.8,3.5,72.6*,8.8,39.0,.,UPR XBP1 confirm=200.3*
O=C(Nc1nc2cc3c(cc2s1)OCO3)C1CCCCC1,-2.9,6.7,-203.2,-166.0,.,-96.8,.,
Cc1ccc(OCCN2CCN(c3ncnc4sc(C)c(C)c34)CC2)cc1,-2.6,3.2,43.2*,67.3*,72.2*,66.1*,.,697 NFkB conf=55.8*
Cc1sc(NC(=O)c2ccco2)nc1-c1ccccc1,-1.6,2.2,-221.1,-162.9,42.4,-93.9,.,
Cc1ccccc1OCC(O)CNC1CCC(NCC(O)COc2ccccc2C)CC1 (configuration not stated),43.1*,56.4*,26.4,97.1*,.,35.2,.,UPR XBP1 confirm=11.4
O=C(N/N=C/c1ccccn1)c1cc(-c2ccc(Br)cc2)nc2ccccc12,-3.0,330.8*,-62.6,54.3*,52.7,18.6,265.2*,
O=C(Nc1ccccc1)c1cc2ccc3ccccc3c2s1,4.9,5.5,11.8,-150.6,-8.0,-65.2,.,
CCOC(=O)CSc1nc(-c2ccncc2)ccc1C#N,8.0,5.9,-117.7,-209.6,-27.2,-74.9,.,
COc1cc(C(=O)Oc2cc(C)cc(C)c2)cc(OC)c1OC,-4.1,-1.4,13.7,4.5,53.5,.,.,
C/C(=N\NC(=O)c1ccc(F)cc1)c1ccccn1,-1.0,302.8*,-370.8,100.2*,.,-20.9,266.7*,697 NFkB conf=-0.4
Cc1ccc(N=Nc2c(N)nn(-c3ccccc3)c2N)cc1,1.1,3.2,-318.1,-4.7,36.5,.,.,697 NFkB conf=-81.0
Cc1cc2cc(C)c(NCCNC(=O)c3cccc(F)c3)nc2cc1C,0.9,-1.0,12.8,12.7,0.4,.,.,
Nc1nc(Nc2ccc(Cl)cc2)nc2ccccc12,32.8*,24.5,-439.9,-181.1,64.0,-100.2,.,697 NFkB conf=-366.9;UPR XBP1 confirm=25.1
CCCCOc1ccccc1NC(=O)Cn1c(-c2nonc2N)nc2ccccc21,101.2*,9.8,35.3*,59.0*,.,30.2,.,697 NFkB conf=-55.8;UPR XBP1 confirm=81.6*
COc1ccc(NC(=O)C2CCCN2S(=O)(=O)c2cccs2)c([N+](=O)[O-])c1 (configuration not stated),0.2,1.2,19.4,13.4,.,.,.,
SMILES,UPR XBP1 act,UPR CHOP act,697 NFkB inh,Jurkat NFkB inh,CHOP inh,Jurkat NFkB conf,UPR CHOP confirm,others
CCN(CC)c1ccc(-c2nn3c(-c4ccccc4OC)nnc3s2)cc1,30.4*,2.3,-119.2,78.9*,.,63.8*,.,UPR XBP1 confirm=31.9*
Cc1nc(NCc2ccco2)c2c(C)c(C)sc2n1,-2.1,40.6*,-281.0,70.4*,-38.2,57.5*,14.5,697 NFkB conf=-43.5
ClC1=C(Cl)C(Cl)=C(Cl)C1=C/C=C/c1ccccc1,29.6,55.4*,-275.2,55.2*,94.6*,-14.2,29.4,697 NFkB conf=-26.1
COc1nc(C)ccc1-c1noc(-c2ccco2)n1,-0.9,0.0,-158.2,-170.8,8.0,-104.9,.,
CCC1CCCCN1CCCNC(=O)C1CCCN(c2ncnc3c2nc2n3CCCCC2)C1 (configuration not stated),-4.9,-2.3,-17.7,-4.0,.,.,.,
COC(=O)C1C(=O)c2c([nH]c(C(=O)OC3CCCCC3)c2C)CC1C (configuration not stated),2.1,4.4,-168.8,-163.2,40.0,-93.3,.,
COc1ccc(Cn2c(SCc3ccc(C)cc3)nc3cc(OC)c(OC)cc3c2=N)cc1Cl,32.0*,87.9*,14.7,64.1*,71.7*,62.6*,38.5*,UPR XBP1 confirm=7.3
O=C(N/N=C(\c1ccccc1)c1cccnc1)c1cccc(F)c1,-5.2,51.2*,-10.2,52.4*,.,54.9*,90.7*,
CCc1ccc(N2C(=O)C(Cl)=C(Nc3ccc(C(=O)N4CCCC4)cc3)C2=O)cc1,-5.8,104.3*,-117.2,82.5*,.,87.8*,0.1,
N#Cc1ccc(OCC(=O)NCC2COc3ccccc3O2)cc1 (configuration not stated),-0.8,0.7,1.5,13.6,.,.,.,
N#Cc1c(N2CCCC(O)C2)nc(N)c2c(N)nc3c(c12)CC(=O)N3C12CC3CC(CC(C3)C1)C2 (configuration not stated),25.3,46.3*,-28.2,84.9*,-100.8,48.5,19.9,
CC(C)NC(=O)NC(=O)CSc1nnc(COc2ccccc2Cl)o1,1.3,0.6,1.6,1.7,48.0,.,.,
CC(=O)c1cccc(N(C(=O)CNC(=O)c2cccs2)C(C(=O)NCC2CCCO2)c2ccccc2)c1 (configuration not stated),2.5,-1.6,0.1,-6.4,.,.,.,
CNC[C@@H](CC1CCCCC1)NC[C@H](CC(C)C)NCCc1cccc(C(F)(F)F)c1,-5.1,83.4*,11.8,86.1*,.,45.2,33.2*,
Cc1ccc2nc(SCC(=O)c3ccccc3)nc(=O)n2c1,-3.5,-3.3,-97.3,-224.6,.,-75.0,.,
